Source: ChEMBL document CHEMBL5303300, “EUbOPEN Chemogenomics Library - Multiplex” (2023)
Where “and” joins values, the source holds several entries; their conditions need not be identical. Identical values can stand only once.

Tested on: U2OS
Assay: Multiplex assay against U2OS
Format: toxicity, cell-based
Conditions: human, number of replicates 2
Outline: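 On a CQ1 microscope at 37°C and 5% CO2, live cells were imaged after compound addition. They had been stained at seeding with Hoechst33342, BioTracker Green Microtubule Cytoskeleton Dye, MitoTracker Red and Annexin V Alexa Fluor 680. CellPathfinder machine-learning gating assigned cells to Hoechst high-intensity objects or normal cells, normal cells to healthy, pyknosed or fragmented nuclei, and pyknosed cells to mitotic or apoptotic. Tubulin, mitochondrial-mass and membrane-permeability phenotypes are per cents of healthy-nucleus cells.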

[1] = 12 h, 1 µM, compound concentration 1 uM
[2] = 12 h, 10 µM, compound concentration 10 uM
[3] = 24 h, 1 µM, compound concentration 1 uM
[4] = 24 h, 10 µM, compound concentration 10 uM
[5] = 48 h, 1 µM, compound concentration 1 uM
[6] = 48 h, 10 µM, compound concentration 10 uM

In the case of `CN(C)CCN(Cc1ccc(-c2ccc(CNCCc3ccccc3)cc2)cc1)C(=O)CCC1CCCC1.Cl.Cl`, the “Population Apoptotic (%)” value [1] is reported as 77% and 66%, the “Population Fragmented Nuclei (%)” value [1] is reported as 17% and 9% and the “Population Healthy Nuclei (%)” value [1] is reported as 55% and 78%. The “Population Hoechst High Intensity Objects (%)” value [1] was 0%, the “Population Membrane Permeable-Phenotype (%)” value [1] was 0% and 6% and the “Population Mitochondria Different-Phenotype (%)” value [1] was 36% and 27%. The “Population Mitotic Cells (%)” value [1] was 22% and 33%, the “Population Normal (%)” value [1] was 100% and the “Population Pyknosed Nuclei (%)” value [1] was 26% and 11%. The “Population Tubulin-Different-Phenotype (%)” value [1] was 42% and 43%, the “Population Apoptotic (%)” value [2] was 100% and 99% and the “Population Fragmented Nuclei (%)” value [2] was 7% and 5%. For the same molecule, the “Population Healthy Nuclei (%)” value [2] was 11% and 13%, the “Population Hoechst High Intensity Objects (%)” value [2] was 0% and 2% and the “Population Membrane Permeable-Phenotype (%)” value [2] was 100%. For the same molecule, the “Population Mitochondria Different-Phenotype (%)” value [2] was 100% and 88%, the “Population Mitotic Cells (%)” value [2] was 0% and the “Population Normal (%)” value [2] was 100% and 97%. The “Population Pyknosed Nuclei (%)” value [2] was 80% and 81%, the “Population Tubulin-Different-Phenotype (%)” value [2] was 100% and 88% and the “Population Apoptotic (%)” value [3] was 78% and 64%. The “Population Fragmented Nuclei (%)” value [3] was 10% and 23%, the “Population Healthy Nuclei (%)” value [3] was 73% and 44% and the “Population Hoechst High Intensity Objects (%)” value [3] was 0%. For the same molecule, the “Population Membrane Permeable-Phenotype (%)” value [3] was 7% and 5%, the “Population Mitochondria Different-Phenotype (%)” value [3] was 39% and 57% and the “Population Mitotic Cells (%)” value [3] was 21% and 35%. The “Population Normal (%)” value [3] was 100%, the “Population Pyknosed Nuclei (%)” value [3] was 16% and 32% and the “Population Tubulin-Different-Phenotype (%)” value [3] was 44% and 36%. The “Population Apoptotic (%)” value [4] was 100% and 96%, the “Population Healthy Nuclei (%)” value [4] was 3% and 6% and the “Population Hoechst High Intensity Objects (%)” value [4] was 0% and 3%. The “Population Membrane Permeable-Phenotype (%)” value [4] was 100%, the “Population Mitochondria Different-Phenotype (%)” value [4] was 100% and 88% and the “Population Mitotic Cells (%)” value [4] was 0% and 3%. The “Population Normal (%)” value [4] was 100% and 96%, the “Population Pyknosed Nuclei (%)” value [4] was 76% and 87% and the “Population Tubulin-Different-Phenotype (%)” value [4] was 100% and 88%. For the same molecule, the “Population Apoptotic (%)” value [5] was 80% and 83%, the “Population Fragmented Nuclei (%)” value [5] was 26% and 10% and the “Population Healthy Nuclei (%)” value [5] was 34% and 70%. The “Population Hoechst High Intensity Objects (%)” value [5] was 0%, the “Population Mitotic Cells (%)” value [5] was 20% and 16% and the “Population Normal (%)” value [5] was 100%. For the same molecule, the “Population Pyknosed Nuclei (%)” value [5] was 40% and 18%, the “Population Tubulin-Different-Phenotype (%)” value [5] was 58% and 62% and the “Population Apoptotic (%)” value [6] was 93% and 97%. The “Population Fragmented Nuclei (%)” value [6] was 8% and 14%, the “Population Hoechst High Intensity Objects (%)” value [6] was 0% and 1% and the “Population Membrane Permeable-Phenotype (%)” value [6] was 100%. The “Population Mitochondria Different-Phenotype (%)” value [6] was 100%, the “Population Mitotic Cells (%)” value [6] was 6% and 2% and the “Population Normal (%)” value [6] was 100% and 98%. The “Population Pyknosed Nuclei (%)” value [6] was 66% and 80% and the “Population Tubulin-Different-Phenotype (%)” value [6] was 100%.

In the case of `CN1CCc2cc(Cl)c(O)cc2[C@@H](c2ccccc2)C1.Cl`, the “Population Apoptotic (%)” value [1] is reported as 100% and 36%, the “Population Healthy Nuclei (%)” value [1] is reported as 58% and 86% and the “Population Hoechst High Intensity Objects (%)” value [1] is reported as 0%. For the same molecule, the “Population Membrane Permeable-Phenotype (%)” value [1] was 0%, the “Population Mitochondria Different-Phenotype (%)” value [1] was 0% and the “Population Normal (%)” value [1] was 100%. The “Population Pyknosed Nuclei (%)” value [1] was 12% and 7%, the “Population Tubulin-Different-Phenotype (%)” value [1] was 78% and 88% and the “Population Apoptotic (%)” value [2] was 50% and 29%. For the same molecule, the “Population Fragmented Nuclei (%)” value [2] was 3% and 4%, the “Population Healthy Nuclei (%)” value [2] was 75% and 85% and the “Population Hoechst High Intensity Objects (%)” value [2] was 0%. The “Population Membrane Permeable-Phenotype (%)” value [2] was 0% and 2%, the “Population Mitochondria Different-Phenotype (%)” value [2] was 0% and the “Population Mitotic Cells (%)” value [2] was 50% and 70%. For the same molecule, the “Population Normal (%)” value [2] was 100% and 99%, the “Population Pyknosed Nuclei (%)” value [2] was 21% and 9% and the “Population Tubulin-Different-Phenotype (%)” value [2] was 55% and 80%. For the same molecule, the “Population Apoptotic (%)” value [3] was 28% and 33%, the “Population Healthy Nuclei (%)” value [3] was 56% and 87% and the “Population Hoechst High Intensity Objects (%)” value [3] was 0%. For the same molecule, the “Population Membrane Permeable-Phenotype (%)” value [3] was 0% and 1%, the “Population Mitochondria Different-Phenotype (%)” value [3] was 0% and the “Population Mitotic Cells (%)” value [3] was 71% and 66%. For the same molecule, the “Population Normal (%)” value [3] was 100%, the “Population Pyknosed Nuclei (%)” value [3] was 15% and 7% and the “Population Tubulin-Different-Phenotype (%)” value [3] was 88% and 92%. For the same molecule, the “Population Apoptotic (%)” value [4] was 50% and 58%, the “Population Fragmented Nuclei (%)” value [4] was 5% and 3% and the “Population Healthy Nuclei (%)” value [4] was 85% and 87%. For the same molecule, the “Population Hoechst High Intensity Objects (%)” value [4] was 0%, the “Population Membrane Permeable-Phenotype (%)” value [4] was 1% and the “Population Mitochondria Different-Phenotype (%)” value [4] was 0%. The “Population Mitotic Cells (%)” value [4] was 50% and 41%, the “Population Normal (%)” value [4] was 100% and 99% and the “Population Pyknosed Nuclei (%)” value [4] was 10% and 8%. The “Population Tubulin-Different-Phenotype (%)” value [4] was 75% and 81%, the “Population Apoptotic (%)” value [5] was 54% and 50% and the “Population Fragmented Nuclei (%)” value [5] was 8% and 3%. The “Population Healthy Nuclei (%)” value [5] was 73% and 92%, the “Population Hoechst High Intensity Objects (%)” value [5] was 1% and 0% and the “Population Membrane Permeable-Phenotype (%)” value [5] was 2% and 1%. For the same molecule, the “Population Mitochondria Different-Phenotype (%)” value [5] was 2% and 0%, the “Population Mitotic Cells (%)” value [5] was 45% and 50% and the “Population Normal (%)” value [5] was 98% and 100%. For the same molecule, the “Population Tubulin-Different-Phenotype (%)” value [5] was 80% and 90%, the “Population Apoptotic (%)” value [6] was 50% and 53% and the “Population Fragmented Nuclei (%)” value [6] was 11% and 3%. For the same molecule, the “Population Healthy Nuclei (%)” value [6] was 79% and 88%, the “Population Hoechst High Intensity Objects (%)” value [6] was 0% and the “Population Membrane Permeable-Phenotype (%)” value [6] was 0% and 2%. The “Population Mitochondria Different-Phenotype (%)” value [6] was 1% and 0%, the “Population Mitotic Cells (%)” value [6] was 50% and 46% and the “Population Normal (%)” value [6] was 100%. For the same molecule, the “Population Pyknosed Nuclei (%)” value [6] was 9% and 7% and the “Population Tubulin-Different-Phenotype (%)” value [6] was 87%.
